# Compound activity (PubChem BioAssay)
# HER2 expr 66K: lowers expression of human Her2 kinase; P04626; SKBR-3 HER2 protein level, AlphaScreen, 18-24 h; active compounds read low; HER2 level % of control, % at 10 µM; 0.69% of 65,000 active; AID 645;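 active = HER2 level under 5% of the carrier-only control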;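 note: 100% = DMSO carrier and 0% = 500 nM PU-H71 HSP90 inhibitor; lower value means stronger loss of Her2 protein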
# AP complement: orthogonal test for alternative complement pathway inhibitors; Human serum alternative complement pathway, LPS-coated ELISA, C3 deposition; tested in compound mixtures; inhibition, % at 5 µM; 0.08% of 62,000 active;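 active = inhibition above 30% in each of the two pooled mixtures holding the compound, so the lower value exceeds 30%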;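 note: 0% = serum in Mg-EGTA without compound and 100% = EDTA serum blank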
#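 Test system: human serum alternative complement pathway, C3 deposition on LPS-coated wells; also added: Plate-bound LPS; doses: 5 µM per compound in ten-compound mixtures; schedule: 1 h at 37 °C; detection: Anti-C3 ELISA, OD 450 nm; evaluation: percent inhibition of C3 deposition onto LPS; repeats: two pool placements per compound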
# E coli RNAP: blocks E. coli RNA polymerase transcription; P0A8V2; fluorescence transcription assay; inhibition, %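 (tested at 10 µM)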; 0.2% of 62,000 active; in the data active = inhibition above about 20%;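 note: 0% = enzyme without compound and 100% = no enzyme blank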
# Target sequence (P0A8V2 whole entry, looked up): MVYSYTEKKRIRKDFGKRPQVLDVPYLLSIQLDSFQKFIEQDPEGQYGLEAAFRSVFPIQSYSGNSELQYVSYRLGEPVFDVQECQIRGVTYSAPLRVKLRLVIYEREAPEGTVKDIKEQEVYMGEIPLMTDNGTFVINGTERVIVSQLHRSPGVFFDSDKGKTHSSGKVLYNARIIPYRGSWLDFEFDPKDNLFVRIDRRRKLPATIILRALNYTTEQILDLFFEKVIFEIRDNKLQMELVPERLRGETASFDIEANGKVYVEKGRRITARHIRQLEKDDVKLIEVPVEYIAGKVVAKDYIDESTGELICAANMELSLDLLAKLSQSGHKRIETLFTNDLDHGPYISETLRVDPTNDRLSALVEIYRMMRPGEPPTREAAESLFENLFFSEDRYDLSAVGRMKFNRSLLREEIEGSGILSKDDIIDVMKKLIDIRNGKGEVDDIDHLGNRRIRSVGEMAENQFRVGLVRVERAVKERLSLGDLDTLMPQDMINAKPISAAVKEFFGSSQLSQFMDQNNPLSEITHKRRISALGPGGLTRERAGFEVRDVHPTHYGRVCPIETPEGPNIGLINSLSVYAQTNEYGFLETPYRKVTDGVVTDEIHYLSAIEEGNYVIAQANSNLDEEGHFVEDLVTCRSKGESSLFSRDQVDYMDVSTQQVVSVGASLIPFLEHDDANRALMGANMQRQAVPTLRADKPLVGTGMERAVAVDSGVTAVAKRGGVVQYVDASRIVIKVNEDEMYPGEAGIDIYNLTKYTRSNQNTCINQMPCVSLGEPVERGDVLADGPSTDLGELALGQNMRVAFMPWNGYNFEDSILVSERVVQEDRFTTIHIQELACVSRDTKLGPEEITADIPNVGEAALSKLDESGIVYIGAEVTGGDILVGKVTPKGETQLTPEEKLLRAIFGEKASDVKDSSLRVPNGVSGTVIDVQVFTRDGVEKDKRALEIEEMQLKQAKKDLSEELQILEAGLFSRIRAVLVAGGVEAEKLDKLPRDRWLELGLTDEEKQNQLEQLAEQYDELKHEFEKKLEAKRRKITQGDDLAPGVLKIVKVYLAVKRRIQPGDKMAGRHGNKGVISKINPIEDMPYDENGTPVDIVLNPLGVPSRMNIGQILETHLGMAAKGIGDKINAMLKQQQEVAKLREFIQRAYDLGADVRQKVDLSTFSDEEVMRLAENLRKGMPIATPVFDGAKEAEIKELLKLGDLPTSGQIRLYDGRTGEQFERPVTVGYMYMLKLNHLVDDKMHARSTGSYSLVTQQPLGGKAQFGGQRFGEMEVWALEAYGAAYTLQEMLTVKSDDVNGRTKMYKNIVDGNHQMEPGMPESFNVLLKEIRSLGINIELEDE
# SKBR3 24h inh: SK-BR-3 proliferation inhibitors; SK-BR-3 viability, CellTiter-Glo ATP luminescence, 24 h; active compounds read low; viability, % at 10 µM; 0.47% of 41,000 active; AID 847;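 active = viability at or below the median of all test compounds minus 3 SD, in both replicates if run twice, cut at about 45% in these data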;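 note: 100% = median untreated cell wells and 0% = median positive control drug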
# TNAP act DEA: activators of human TNAP at intermediate phosphate acceptor. AID 813. 64,000 tested, under 10 active. P05186. purified TNAP, CDP-star luminescence, 100 mM DEA, 30 min; active compounds read high; scale: 0 levamisole-inhibited, 1 vehicle-only enzyme. activation factor at 20 µM;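 active = activation factor of at least 2 at 20 µM, relative to controls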
# MMP13 inh: inhibitors of human MMP13. P45452. MMP-13 fTHP FRET cleavage, Mca fluorescence. inhibition, % at 4 µM. 0.07% of 65,000 active;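 active = inhibition above the mean of compound-free control plate wells plus 3 SD, cut at about 14% in these data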;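 note: 0% = DMSO wells and 100% = wells with reference MMP-13 inhibitor after basal subtraction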
# * marks the source's active call; other numbers are inactive results; i = inactive; ? = inconclusive; / = not tested or not shown. This is a sample that favours compounds with a hit; in the whole collection about 1.2% have one here.
SMILES,HER2 expr 66K,AP complement,E coli RNAP,SKBR3 24h inh,TNAP act DEA,MMP13 inh
Cc1cc(NC(=O)CS(=O)(=O)c2cn(Cc3ccccc3Cl)c3ccccc23)no1,94,13,5,34*,0.9,4
CCOC(=O)c1sc(NC(=O)CSc2n[nH]c(-c3ccccc3)n2)c(C#N)c1C,47,7,7,114,0.2,-15
Nc1ccc2oc(-c3ccccn3)nc2c1,100,12,3,/,0.9,2
CCOc1ccccc1C(=O)Nc1nccs1,102,4,5,139,1,1
CCN(CC)CCNCc1ccc(-c2ccc(Cl)cc2)o1,120,3,10,78,0.9,-8
O=S(=O)(c1ccc2c(c1)C(=NO)c1cc(S(=O)(=O)N3CCCCC3)ccc1-2)N1CCCCC1,-22*,-10,2,3.5*,0.9,-4
COc1ccccc1-c1cc(C(F)(F)F)nc(S(=O)(=O)CCCC(=O)NC(C)C)n1,-13*,18,6,91,1,-9
CCC(=O)N1CCN=C1SCc1ccc(Cl)cc1,90,16,-10,50,1,-1
COc1cccc(-c2nc(CS(=O)CC(=O)NCc3ccccc3Cl)c(C)o2)c1 (centres undefined),99,19,9,/,0.9,2
CC(C)(C)OC(=O)NCCc1nnc(S(=O)(=O)Cc2ccc(Cl)cc2Cl)o1,-16*,10,-1,80,0.9,2
CC12CCC(C(=O)N3CCc4ccccc43)(CC1=O)C2(C)C (centres undefined),90,21,-8,94,0.8,0
COc1ccc(Cl)c(Cn2c(NCc3ccco3)nc3c2c(=O)n(C)c(=O)n3C)c1,-26*,1,4,81,1,3
COc1nc(N)nc(N2CCOCC2)n1,81,5,3,92,0.9,15*
O=C1OCc2cc(NS(=O)(=O)c3cccs3)ccc21,111,20,8,84,0.9,4
COc1ccc(N2CCN(Cc3cc(=O)oc4cc(C)c(Cl)c(C)c34)CC2)cc1,74,7,4,42*,0.9,1
COc1cc(-c2nc(-c3ccc(NC(=O)c4ccc5c(c4)OCO5)cc3)no2)cc(OC)c1OC,-3.3*,0,5,?,0.8,1
CCOc1ccc(/C(O)=C2\C(=O)C(=O)N(c3cc(C)on3)C2c2ccccc2OC)cc1 (centres undefined),-22*,30,/,109,0.9,5
COc1ccccc1C(CC(=O)Nc1nccs1)c1ccco1 (centres undefined),-17*,20,1,90,0.9,-4
Cc1ccc2nc(Nc3ccccc3)c(/C=N/O)c(=O)n2c1,-25*,/,/,/,/,-2
Cc1ccc(Cl)cc1N1CCN(Cc2nc3c(c(=O)[nH]c(=O)n3C)n2Cc2ccccc2F)CC1,3.2*,15,0,/,1,6
Cc1nn(-c2ccc(Cl)cc2)c2[nH]c(=O)c(CNCc3ccc4c(c3)OCO4)cc12,-19*,-3,7,65,1.1,-1
COc1ccc(/C=C/C(O)=C2/C(=O)N(C)C3(C)CC2c2ccccc2O3)cc1 (centres undefined),-6.0*,16,0,/,0.9,-9
CC1Cc2ccccc2N1C(=O)CSc1nc2c(c(=O)n(C)c(=O)n2C)n1Cc1ccccc1 (centres undefined),190,-9,10,71,0.9,4
O=C(CC(=O)N1CCN(c2ccccn2)CC1)Nc1ccc2nc3n(c(=O)c2c1)CCCCC3,70,7,3,/,0.9,-1
COc1ccc(C2C=C(c3ccc(Cl)cc3)Nc3nc(NC(C)=O)nn32)cc1 (centres undefined),105,/,/,66,0.9,i
SMILES,HER2 expr 66K,AP complement,E coli RNAP,SKBR3 24h inh,TNAP act DEA,MMP13 inh
CCCN1C(=O)c2cc(C(=O)NC3CCCCCC3)ccc2C1O (centres undefined),99,5,11,99,0.9,/
COc1ccccc1N1CCN(CC(=O)c2c(C)[nH]c3ccccc23)CC1,103,-8,-3,80,0.9,-4
COc1ccc(C(=O)CSc2nnc(CNc3nc(-c4ccccc4)cs3)n2C)cc1,71,-2,4,106,0.9,3
O=C(Nc1ccc(F)cc1)N1CCN(c2nc3ccccc3s2)CC1,56,3,-4,41*,1,7
O=C(CNS(=O)(=O)c1ccccc1)NCc1ccccn1,53,8,8,88,1,-2
CCCCOCCCNC(=O)CN1C(=O)c2ccccc2C1=O,-21*,6,2,96,1,/
